Reference: ChEMBL document CHEMBL1122032, “Dopaminergic activity of substituted 6-chloro-1-phenyl-2,3,4,5-tetrahydro-1H-3-benzazepines” (J Med Chem, 1982)
Activity calls are given as the source filed them. The rule behind the calls is not given here.

Columns and labels:
[1] = Selectivity ratio of compound as ED15 relative to heart rate(HR) ED20; format: functional
Method in brief: (§1)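 Secondary renal screen in anesthetized dogs: cumulative dose-response by infusing drug at progressively increasing rates, 5 min per dose level. RVR ED15 is the average minimum cumulative dose lowering RVR by 15%; maximum effect is the average maximum % fall in RVR. Selectivity ratios are separations between RVR ED15 and doses giving 30% change in iliac vascular resistance, 20% in MABP, 20% in HR.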

[2] = Selectivity ratio of compound as ratio of ED15 relative to mean arterial blood pressure(MABP) ED20; format: functional; method in brief: as §1
Canis familiaris [3] = assay: Compound was evaluated for determining renal vascular resistance(iv) in dogs; format: functional, Canis lupus familiaris; method in brief: as §1
Canis familiaris [4] = species: Canis familiaris; assay: Renal vascular resistance was calculated as the ratio of the mean arterial blood pressure / mean renal blood flow; Highly significant activity; format: functional, organism-based; settings: Canis lupus familiaris
[5] = Selectivity ratio of Compound as ratio of ED15 relative to iliac vascular resistance(IVR) ED30; format: functional; method in brief: as §1
Canis familiaris [6] = species: Canis familiaris; assay: Renal blood flow was measured in dogs; Highly significant activity; format: functional, organism-based; settings: Canis lupus familiaris; Kidney
Canis familiaris [7] = species: Canis familiaris; assay: Compound was evaluated for average maximum percent decrease in renal vascular resistance in dogs; format: functional, Canis lupus familiaris; method in brief: as §1
Rattus norvegicus [8] = species: Rattus norvegicus; assay: Adenylase cyclase activity in rat striatal membranes at the concentration of 10e-6; format: functional; settings: Striatum, Membrane
Rattus norvegicus [9] = assay: Central dopaminergic activity for minimum concentration which produced 500 rotations at the dose of 10 mg/kg (i.p.) in 2 h; format: functional; settings: route intraperitoneal
Method in brief: (§2)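 Rats with substantia nigra lesions scored for contralateral rotation after intraperitoneal dosing (routine), oral dosing for selected compounds, or intracaudal administration for intrinsic activity. RD500 and RD1000 are the minimum doses giving 500 and 1000 turns, respectively, in 2 h.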

Rattus norvegicus [10] = species: Rattus norvegicus; assay: Adenylase cyclase activity in rat striatal membranes at the concentration of 10e-5; format: functional; settings: Striatum, Membrane
Canis familiaris [11] = species: Canis familiaris; assay: Renal vascular resistance was calculated as the ratio of the mean arterial blood pressure / mean renal blood flow; I=Inactive; format: functional, organism-based; settings: Canis lupus familiaris
Canis familiaris [12] = species: Canis familiaris; assay: Renal blood flow was measured in dogs; I=Inactive; format: functional, organism-based; settings: Canis lupus familiaris; Kidney
Canis familiaris [13] = species: Canis familiaris; assay: Renal blood flow was measured in dogs; Significant activity; format: functional, organism-based; settings: Canis lupus familiaris; Kidney
Rattus norvegicus [14] = assay: Central dopaminergic activity against contralateral rotation(1000) in lesioned rats(po) in 2 h; format: functional
Method in brief: (§3)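 Oral dosing in rats with substantia nigra lesions, scoring contralateral rotations. RD1000 is the minimum dose producing 1000 turns in 2 h.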

Rattus norvegicus [15] = assay: Central dopaminergic activity for minimum concentration which produced 500 rotations(ip) in 2 h; format: functional; method in brief: as §2
Rattus norvegicus [16] = assay: Central dopaminergic activity for minimum concentration which produced 500 rotations at the dose of 10 mg/kg (i.p.) in 2 h; I=Inactive; format: functional, organism-based; parameters: dose 10 mg/kg; method in brief: as §2
Rattus norvegicus [17] = assay: Central dopaminergic activity against contralateral rotation(1000) in lesioned rats at the dose of 6 mg/kg (p.o.) in 2 h; I=Inactive
Rattus norvegicus [18] = assay: Central dopaminergic activity against contralateral rotation(1000) in lesioned rats(po) in 2 hr at 10 mg/kg; I=Inactive; format: functional, organism-based; parameters: dose 10 mg/kg; method in brief: as §3
Canis familiaris [19] = species: Canis familiaris; assay: Renal vascular resistance was calculated as the ratio of the mean arterial blood pressure / mean renal blood flow; Significant activity; format: functional, organism-based; settings: Canis lupus familiaris

Row | DA response (Rattus norvegicus [8]) [%] | DA response (Rattus norvegicus [10]) [%] | Structure (SMILES) | Ratio [1] | Ratio [2] | RVR ED15 (Canis familiaris [3]) [mg/kg] | RVR (Canis familiaris [4]) | Ratio [5] | RBF (Canis familiaris [6]) | Decrease RVR (Canis familiaris [7]) [%] | RVR (Canis familiaris [11]) | RD500 (Rattus norvegicus [15]) [mg/kg] | other results
1 | – | – | NCCc1ccc(O)c(O)c1 [DOPAMINE] | 141 | 113 | 0.0027 | Active | 56 | Active | 36 | – | – | –
2 | 23 | 42 | Br.Cc1ccc(C2CNCCc3c2cc(O)c(O)c3Cl)cc1 (stereo unspecified) | – | – | – | – | – | – | – | inactive | – | Contralateral turns in 2 h (Rattus norvegicus [9]): 420 turns/2 h; RBF (Canis familiaris [12]): inactive
3 | 85 | 90 | Br.CCCCN1CCc2c(cc(O)c(O)c2Cl)C(c2ccccc2)C1 (stereo unspecified) | – | – | – | – | – | – | – | inactive | – | Contralateral turns in 2 h (Rattus norvegicus [9]): 611 turns/2 h; RBF (Canis familiaris [12]): inactive
4 | – | – | Br.OCCN1CCc2c(cc(O)c(O)c2Cl)C(c2ccccc2)C1 (stereo unspecified) | >6072 | >6072 | 0.0045 | – | 929 | – | 42 | inactive | – | Contralateral turns in 2 h (Rattus norvegicus [9]): 1310 turns/2 h; RBF (Canis familiaris [13]): Significant activity
5 | 15 | 14 | Br.Cc1cccc(C2CN(C)CCc3c2cc(O)c(O)c3Cl)c1 (stereo unspecified) | – | – | – | – | – | – | – | inactive | 0.041 | RD1000 (Rattus norvegicus [14]): 2 mg/kg; RBF (Canis familiaris [12]): inactive
6 | 41 | 82 | Cl.Oc1cc2c(c(Cl)c1O)CCN(Cc1ccco1)CC2c1ccccc1 (stereo unspecified) | >6072 | >6072 | 0.2 | Significant activity | > 6070 | Highly significant activity | 26 | – | – | Contralateral turns in 2 h (Rattus norvegicus [9]): 611 turns/2 h
7 | – | – | Br.Oc1cc(C2CNCCc3c2cc(O)c(O)c3Cl)ccc1Cl (stereo unspecified) | >249 | >249 | 0.061 | Significant activity | > 249 | Highly significant activity | 25 | – | – | RD500 (Rattus norvegicus [16]): inactive
8 | – | – | Oc1cc2c(c(Cl)c1O)CCN(Cc1ccco1)CC2c1cccc(Cl)c1 (stereo unspecified) | – | – | – | – | – | – | – | inactive | – | RD1000 (Rattus norvegicus [17]): inactive; RBF (Canis familiaris [13]): Significant activity
9 | – | – | Br.Oc1ccc(C2CNCCc3c2cc(O)c(O)c3Cl)cc1Cl (stereo unspecified) | 0 | -3 | 0.099 | – | -1 | – | 56 | inactive | – | RD500 (Rattus norvegicus [16]): inactive; RBF (Canis familiaris [13]): Significant activity
10 | – | – | C=CCN1CCc2c(cc(OC(C)=O)c(OC(C)=O)c2Cl)C(c2ccccc2)C1.Cl (stereo unspecified) | – | – | – | – | – | – | – | – | 0.03 | RD1000 (Rattus norvegicus [18]): inactive
11 | – | – | Br.C=CCN1CCc2c(cc(O)c(O)c2Cl)C(c2ccccc2)C1 (stereo unspecified) | – | – | – | Active | – | Active | – | – | 0.03 | –
12 | – | – | COc1ccc(CN2CCc3c(cc(O)c(O)c3Cl)C(c3ccccc3)C2)cc1 (stereo unspecified) | – | – | – | Significant activity | – | Highly significant activity | – | – | – | RD500 (Rattus norvegicus [16]): inactive
13 | 52 | 68 | Br.Oc1cc2c(c(Cl)c1O)CCNCC2c1ccc(Cl)cc1 (stereo unspecified) | – | – | – | – | – | – | – | inactive | 3.4 | RBF (Canis familiaris [12]): inactive
14 | 51 | 64 | Cl.Oc1cc2c(c(Cl)c1O)CCN(Cc1cccs1)CC2c1ccccc1 (stereo unspecified) | – | – | – | – | – | – | – | – | 0.063 | RD1000 (Rattus norvegicus [14]): 5.8 mg/kg; RBF (Canis familiaris [13]): Significant activity; RVR (Canis familiaris [19]): Significant activity
15 | – | – | CC(=O)Oc1cc2c(c(Cl)c1OC(C)=O)CCNCC2c1ccccc1 (stereo unspecified) | – | – | – | Significant activity | – | Highly significant activity | – | – | – | –
